Laboratory results from ChEMBL document CHEMBL3045292, “Synthesis and herbicidal activity of 2-(7-fluoro-3-oxo- 3,4-dihydro-2H-benzo[b][1,4]oxazin-6-yl)isoindoline-1,3-diones” (J Agric Food Chem, 2005).

Legend:
[1] = system: Abutilon theophrasti; assay: Herbicidal activity against Abutilon theophrasti (velvetleaf) assessed as weed growth inhibition at 75 g/ha pre-emergence treatment […]; assay type: functional; details: read-out: GI
Procedure, shortened: (§1)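 Pot-grown plants in the greenhouse, in clay soil (pH 6.5, 1.6% organic matter, 37.3% clay, CEC 12.1 cmol/kg). Compound was made up as a 100 g/L emulsified concentrate (DMF, Tween-80), diluted in water and sprayed at 75 g ai/ha. Pre-emergence spraying was 24 h after sowing; post-emergence at two-leaf (dicots) or one-leaf (monocots) stage. Untreated and DMF controls. Percent growth inhibition scored visually 15 days post-treatment.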

[2] = system: Digitaria sanguinalis; assay: Herbicidal activity against crabgrass Digitaria sanguinalis(hairy crabgrass) assessed as weed growth inhibition at 75 g/ha post-emergence treatment […]; assay type: functional; details: read-out: GI; procedure, shortened: as §1
[3] = system: Setaria viridis; assay: Herbicidal activity against Setaria viridis (green foxtail) assessed as weed growth inhibition at 75 g/ha pre-emergence treatment […]; assay type: functional; details: read-out: GI; procedure, shortened: as §1
[4] = system: Chenopodium album; assay: Herbicidal activity against fat hen Chenopodium album assessed as weed growth inhibition at 75 g/ha post-emergence treatment […]; assay type: functional; details: read-out: GI; procedure, shortened: as §1
[5] = system: Abutilon theophrasti; assay: Herbicidal activity against Abutilon theophrasti (velvetleaf) assessed as weed growth inhibition at 75 g/ha post-emergence treatment […]; assay type: functional; details: read-out: GI; procedure, shortened: as §1
[6] = system: Setaria viridis; assay: Herbicidal activity against Setaria viridis (green foxtail) assessed as weed growth inhibition at 75 g/ha post-emergence treatment […]; assay type: functional; details: read-out: GI; procedure, shortened: as §1
[7] = system: Chenopodium album; assay: Herbicidal activity against fat hen Chenopodium album assessed as weed growth inhibition at 75 g/ha pre-emergence treatment […]; assay type: functional; details: read-out: GI; procedure, shortened: as §1
[8] = system: Amaranthus blitum; assay: Herbicidal activity against Amaranthus blitum assessed as weed growth inhibition at 75 g/ha pre-emergence treatment […]; assay type: functional; details: read-out: GI; procedure, shortened: as §1
[9] = system: Digitaria sanguinalis; assay: Herbicidal activity against crabgrass Digitaria sanguinalis(hairy crabgrass) assessed as weed growth inhibition at 75 g/ha pre-emergence treatment […]; assay type: functional; details: read-out: GI; procedure, shortened: as §1
[10] = system: Abutilon theophrasti; assay: Herbicidal activity against Abutilon theophrasti (velvetleaf) assessed as weed growth inhibition at post-emergence treatment […]; assay type: functional, organism-based; procedure, shortened: as §1
[11] = system: Digitaria sanguinalis; assay: Herbicidal activity against crabgrass Digitaria sanguinalis(hairy crabgrass) assessed as weed growth inhibition at post-emergence treatment […]; assay type: functional, organism-based; procedure, shortened: as §1
[12] = system: Echinochloa crus-galli; assay: Herbicidal activity against Echinochloa crus-galli (barnyard grass) (barnyard grass) assessed as weed growth inhibition at 75 g/ha post-emergence treatment […]; assay type: functional; details: read-out: GI; procedure, shortened: as §1
[13] = system: Amaranthus blitum; assay: Herbicidal activity against Amaranthus blitum assessed as weed growth inhibition at 75 g/ha post-emergence treatment […]; assay type: functional; details: read-out: GI; procedure, shortened: as §1
[14] = system: Echinochloa crus-galli; assay: Herbicidal activity against Echinochloa crus-galli (barnyard grass) (barnyard grass) assessed as weed growth inhibition at 75 g/ha pre-emergence treatment […]; assay type: functional; details: read-out: GI; procedure, shortened: as §1

Compound	inhibition of growth at 75 g/ha [1] [%]	inhibition of growth at 75 g/ha [2] [%]	inhibition of growth at 75 g/ha [3] [%]	inhibition of growth at 75 g/ha [4] [%]	inhibition of growth at 75 g/ha [5] [%]	inhibition of growth at 75 g/ha [6] [%]	inhibition of growth at 75 g/ha [7] [%]	inhibition of growth at 75 g/ha [8] [%]	inhibition of growth at 75 g/ha [9] [%]	IC50 [10] [g/ha]	IC50 [11] [g/ha]	inhibition of growth at 75 g/ha [12] [%]	inhibition of growth at 75 g/ha [13] [%]	inhibition of growth at 75 g/ha [14] [%]
N#CCN1C(=O)COc2cc(F)c(N3C(=O)c4ccccc4C3=O)cc21	< 50	50	< 50	< 50	< 50	< 50	< 50	< 50	< 50	92	57	< 50	< 50	< 50
CC1Oc2cc(F)c(N3C(=O)c4ccccc4C3=O)cc2N(CC#CI)C1=O (stereo not given)	> 80	50	> 80	> 80	> 80	< 50	> 80	> 80	> 80	7.4	60	< 50	> 80	> 80
C#CCN1C(=O)COc2cc(F)c(N3C(=O)c4cccc(C)c4C3=O)cc21	< 50	50	< 50	< 50	< 50	< 50	< 50	< 50	< 50	87	63	50	< 50	< 50
O=C1COc2cc(F)c(N3C(=O)c4ccccc4C3=O)cc2N1CC#CI	> 80	50	50	> 80	> 80	50	> 80	> 80	> 80	3.9	68	< 50	> 80	< 50
C#CCN1C(=O)COc2cc(F)c(N3C(=O)c4ccccc4C3=O)cc21	> 80	> 80	< 50	> 80	> 80	> 80	> 80	> 80	> 80	7.5	17	> 80	> 80	< 50
C#CCN1C(=O)COc2cc(F)c(N3C(=O)c4ccc(C)cc4C3=O)cc21	< 50	> 80	< 50	> 80	> 80	< 50	< 50	< 50	< 50	28	31	50	> 80	< 50
C#CCN1C(=O)C(C)Oc2cc(F)c(N3C(=O)c4cccc(F)c4C3=O)cc21 (stereo not given)	> 80	> 80	> 80	> 80	> 80	> 80	> 80	> 80	> 80	7.7	42	> 80	> 80	> 80
C#CCN1C(=O)C(C)Oc2cc(F)c(N3C(=O)c4ccc(C)cc4C3=O)cc21 (stereo not given)	> 80	< 50	< 50	> 80	> 80	< 50	> 80	> 80	< 50	18	393	< 50	> 80	< 50
C#CCN1C(=O)COc2cc(F)c(N3C(=O)c4cccc([N+](=O)[O-])c4C3=O)cc21	< 50	< 50	< 50	< 50	< 50	< 50	< 50	< 50	< 50	300	210	< 50	< 50	< 50
C#CCN1C(=O)C(C)Oc2cc(F)c(N3C(=O)c4ccccc4C3=O)cc21 (stereo not given)	> 80	< 50	< 50	> 80	> 80	< 50	> 80	> 80	< 50	7.5	161	< 50	> 80	< 50
CC1Oc2cc(F)c(N3C(=O)c4cccc(F)c4C3=O)cc2N(CC#CI)C1=O (stereo not given)	> 80	< 50	< 50	> 80	> 80	< 50	> 80	> 80	< 50	7.5	238	< 50	> 80	< 50
C#CCN1C(=O)COc2cc(F)c(N3C(=O)c4cccc(F)c4C3=O)cc21	> 80	> 80	> 80	> 80	> 80	> 80	> 80	> 80	> 80	23	20	> 80	> 80	> 80
O=C1COc2cc(F)c(N3C(=O)c4cccc(F)c4C3=O)cc2N1CC#CI	> 80	> 80	< 50	> 80	> 80	> 80	> 80	> 80	< 50	7.2	40	> 80	> 80	< 50
O=C1COc2cc(F)c(N3C(=O)c4ccccc4C3=O)cc2N1CC#CBr	< 50	< 50	< 50	< 50	< 50	< 50	< 50	< 50	< 50	121	314	< 50	< 50	< 50
CN1C(=O)COc2cc(F)c(N3C(=O)c4cccc(F)c4C3=O)cc21	50	< 50	< 50	> 80	> 80	< 50	50	50	< 50	45	> 1800	< 50	> 80	< 50
